Experimental data collected from several papers.
pIC50: −log10 of the molar value.
CYP2C9: Cytochrome P450 2C9 (CYP2C9, Homo sapiens, UniProt P11712)

`CCCCCCCCCCOc1cc2c(O)c(C(=O)OCC)cnc2cc1OCC` has a pIC50 of less than 4.00 (CHO; cell growth or viability; 72 h).
`Nc1c2c(nc3c1C(c1ccc(Cl)c(Cl)c1)c1ccc(OCC(=O)c4ccc(Cl)cc4)cc1O3)CCCC2` (stereo not shown) gave a viability of 71.6% (SH-SY5Y; cell growth or viability, MTT; 6.3 µM).
With `COc1cc2c(cc1C(=O)Nc1ccc(C(C)(C)C)cc1)CCCCC2` the CC50 was 148 µM (NHDF; cell growth or viability, ATP luminescence; 24 h).
`COC(=O)C1CCN(C(=O)c2ccc(NCc3cnc4nc(N)nc(N)c4n3)cc2)CC1` has an inhibition of -7.15% (CYP2C9; enzyme activity, inhibitor, luciferase; 10 µM).
With `CCC[C@@](N)(CO)CCc1ccc(OCCCCCC(C)C)cc1` the pIC50 was less than 4.30 (CYP2C9; enzyme activity, inhibitor).
`C[C@]12CC[C@H](n3ccnc3)CC1=CC[C@@H]1[C@@H]2CC[C@]2(C)C(n3cnc4ccccc43)=CC[C@@H]12.Cl` gave a bioavailability of greater than 100% (male CD-1 mouse, plasma; oral, 10 mg/kg).
`O=C(Nc1ccc(Cl)cc1)Nc1cccc(-c2cccc(N3CCCC3)n2)c1` has a half-life of 13.4 min (metabolic stability; rat, liver microsomes; pH 7.4).
For `COc1ccc(S(=O)(=O)Oc2ccc3c(c2)Oc2nc4c(c(N)c2C3c2cccc(OC)c2)CCCC4)cc1` (stereo not shown), the viability was 48.9% (SH-SY5Y; cell growth or viability, MTT; 100 µM).
The half-life of `CCCCCn1cc(C(=O)Nc2cccc3ccccc23)c2ccccc21` is reported as 2.21 min (metabolic stability; Sprague-Dawley rat, liver microsomes; 1 µM, pH 7.4).
`Nc1c2c(nc3c1C(c1cccc([N+](=O)[O-])c1)c1ccc(OS(=O)(=O)c4ccc(F)cc4)cc1O3)CCCC2` (stereo not shown) gave a viability of 48.8% (SH-SY5Y; cell growth or viability, MTT; 25 µM).
The half-life of `CN1CCCCC1Cn1cc(C(=O)c2cc([N+](=O)[O-])ccc2I)c2ccccc21` (racemic) is reported as 13.7 min (metabolic stability; rat, liver microsomes).
With `C[C@]12CC[C@H](O)CC1=CC[C@@H]1[C@@H]2CC[C@]2(C)C(n3cnc4ccccc43)=CC[C@@H]12.Cl` the AUC(0-t) was 26.1 ng·h/mL (mouse, plasma; oral, 10 mg/kg).
With `Cc1cc(C)nc(Nc2ncc(C(=O)NCCc3c(C)[nH]c4ccccc34)cn2)c1` the half-life was 22 min (metabolic stability; male Sprague-Dawley rat, hepatocytes; 1 µM).
